Results as given in ChEMBL document CHEMBL4219021, “Discovery of a Small-Molecule Degrader of Bromodomain and Extra-Terminal (BET) Proteins with Picomolar Cellular Potencies and Capable of Achieving Tumor Regression” (J Med Chem, 2018).
The source made the active and inactive calls. No cut-off for these calls is given here.

How the values were obtained:
[1] = system: RS4-11; experiment: Cytotoxicity against human RS4:11 cells assessed as cell growth inhibition after 4 days by WST-8 assay; assay type: functional, cell-based; conditions: RS4-11, 96 h
[2] = system: MOLM-13; experiment: Cytotoxicity against human MOLM13 cells assessed as cell growth inhibition after 4 days by WST-8 assay; assay type: functional, cell-based; conditions: MOLM-13, 96 h
[3] = target: T1, Protein cereblon/Bromodomain-containing protein 2/Cullin-4A (Homo sapiens) (UniProt P25440+Q96SW2+Q13619); experiment: Induction of cereblon/cullin 4A-mediated BRD2 degradation in human RS4:11 cells at 3 to 30 nM after 3 hrs by Western blot method; assay type: cell-based
Method in brief: (§1)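 RS4;11 cells (2 × 10⁶/well) treated for 3 h at the indicated concentrations. Lysed in RIPA with protease inhibitors and immunoblotted for BRD2, BRD3 and BRD4 with specific antibodies.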

[4] = target: T2, Protein cereblon/Bromodomain-containing protein 3/Cullin-4A (Homo sapiens) (UniProt Q15059+Q96SW2+Q13619); experiment: Induction of cereblon/cullin 4A-mediated BRD3 degradation in human RS4:11 cells at 3 to 30 nM after 3 hrs by Western blot method; assay type: cell-based
Method in brief: (§2)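 Western blot of RS4;11 cells (2 × 10⁶ cells/well) in RPMI 1640 with 10% FBS, 37 °C, 5% CO₂, used within three months of thawing. Compound exposure was 3 h or 24 h at the indicated concentrations. Cells were lysed in RIPA with protease inhibitors, and BRD2, BRD3 and BRD4 were detected with specific antibodies, with GAPDH as loading control.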

[5] = target: T3, Protein cereblon/Bromodomain-containing protein 4/Cullin-4A (Homo sapiens) (UniProt O60885+Q96SW2+Q13619); experiment: Induction of cereblon/cullin 4A-mediated BRD4 degradation in human RS4:11 cells at 30 to 300 nM after 3 hrs by Western blot method; assay type: cell-based; method in brief: as §2
[6] = target: T2, Protein cereblon/Bromodomain-containing protein 3/Cullin-4A (Homo sapiens); experiment: Induction of cereblon/cullin 4A-mediated BRD3 degradation in human RS4:11 cells at 30 to 300 nM after 3 hrs by Western blot method; assay type: cell-based; method in brief: as §2
[7] = target: T1, Protein cereblon/Bromodomain-containing protein 2/Cullin-4A (Homo sapiens); experiment: Induction of cereblon/cullin 4A-mediated BRD2 degradation in human RS4:11 cells at 30 to 300 nM after 3 hrs by Western blot method; assay type: cell-based; method in brief: as §1
[8] = target: T2, Protein cereblon/Bromodomain-containing protein 3/Cullin-4A (Homo sapiens); experiment: Induction of cereblon/cullin 4A-mediated BRD3 degradation in human RS4:11 cells after 3 hrs by Western blot method; assay type: cell-based; method in brief: as §1
[9] = target: T3, Protein cereblon/Bromodomain-containing protein 4/Cullin-4A (Homo sapiens); experiment: Induction of cereblon/cullin 4A-mediated BRD4 degradation in human RS4:11 cells after 3 hrs by Western blot method; assay type: cell-based; method in brief: as §2
[10] = target: T1, Protein cereblon/Bromodomain-containing protein 2/Cullin-4A (Homo sapiens); experiment: Induction of cereblon/cullin 4A-mediated BRD2 degradation in human RS4:11 cells after 3 hrs by Western blot method; assay type: cell-based; method in brief: as §1
[11] = target: T3, Protein cereblon/Bromodomain-containing protein 4/Cullin-4A (Homo sapiens); experiment: Induction of cereblon/cullin 4A-mediated BRD4 degradation in human RS4:11 cells at 3 to 10 nM after 3 hrs by Western blot method; assay type: cell-based; method in brief: as §2
[12] = target: T2, Protein cereblon/Bromodomain-containing protein 3/Cullin-4A (Homo sapiens); experiment: Induction of cereblon/cullin 4A-mediated BRD3 degradation in human RS4:11 cells at 3 to 10 nM after 3 hrs by Western blot method; assay type: cell-based; method in brief: as §2
[13] = target: T1, Protein cereblon/Bromodomain-containing protein 2/Cullin-4A (Homo sapiens); experiment: Induction of cereblon/cullin 4A-mediated BRD2 degradation in human RS4:11 cells at 3 to 10 nM after 3 hrs by Western blot method; assay type: cell-based; method in brief: as §1
[14] = target: T4, Bromodomain-containing protein 2 (Homo sapiens, UniProt P25440); experiment: Inhibition of FAM-labeled ZBA248 binding to recombinant N-terminal His6-tagged BRD2 bromodomain 1 (72 to 205 residues) (unknown origin) expressed in Escherichia coli Rosetta2 DE3 after 30 mins by fluorescence polarization assay
[15] = target: T4, Bromodomain-containing protein 2; experiment: Inhibition of FAM-labeled ZBA248 binding to recombinant N-terminal His6-tagged BRD2 bromodomain 2 (349 to 460 residues) (unknown origin) expressed in Escherichia coli Rosetta2 DE3 after 30 mins by fluorescence polarization assay
[16] = target: T5, Bromodomain-containing protein 3 (Homo sapiens, UniProt Q15059); experiment: Inhibition of FAM-labeled ZBA248 binding to recombinant N-terminal His6-tagged BRD3 bromodomain 1 (24 to 144 residues) (unknown origin) expressed in Escherichia coli Rosetta2 DE3 after 30 mins by fluorescence polarization assay
[17] = target: T5, Bromodomain-containing protein 3; experiment: Inhibition of FAM-labeled ZBA248 binding to recombinant N-terminal His6-tagged BRD3 bromodomain 2 (306 to 417residues) (unknown origin) expressed in Escherichia coli Rosetta2 DE3 after 30 mins by fluorescence polarization assay
[18] = target: T6, Bromodomain-containing protein 4 (Homo sapiens, UniProt O60885); experiment: Inhibition of FAM-labeled ZBA248 binding to recombinant N-terminal His6-tagged BRD4 bromodomain 1 (44 to 168 residues) (unknown origin) expressed in Escherichia coli Rosetta2 DE3 after 30 mins by fluorescence polarization assay
[19] = target: T6, Bromodomain-containing protein 4; experiment: Inhibition of FAM-labeled ZBA248 binding to recombinant N-terminal His6-tagged BRD4 bromodomain 2 (333 to 460 residues) (unknown origin) expressed in Escherichia coli Rosetta2 DE3 after 30 mins by fluorescence polarization assay
[20] = target: T3, Protein cereblon/Bromodomain-containing protein 4/Cullin-4A (Homo sapiens); experiment: Induction of cereblon/cullin 4A-mediated BRD4 degradation in human RS4:11 cells at 30 to 1000 nM after 3 hrs by Western blot method; assay type: cell-based; method in brief: as §2
[21] = target: T2, Protein cereblon/Bromodomain-containing protein 3/Cullin-4A (Homo sapiens); experiment: Induction of cereblon/cullin 4A-mediated BRD3 degradation in human RS4:11 cells at 30 to 1000 nM after 3 hrs by Western blot method; assay type: cell-based; method in brief: as §2
[22] = target: T1, Protein cereblon/Bromodomain-containing protein 2/Cullin-4A (Homo sapiens); experiment: Induction of cereblon/cullin 4A-mediated BRD2 degradation in human RS4:11 cells at 30 to 1000 nM after 3 hrs by Western blot method; assay type: cell-based; method in brief: as §1
[23] = target: T1, Protein cereblon/Bromodomain-containing protein 2/Cullin-4A (Homo sapiens); experiment: Induction of cereblon/cullin 4A-mediated BRD2 degradation in human MOLM13 cells after 3 hrs by Western blot method; assay type: cell-based
[24] = target: T2, Protein cereblon/Bromodomain-containing protein 3/Cullin-4A (Homo sapiens); experiment: Induction of cereblon/cullin 4A-mediated BRD3 degradation in human MOLM13 cells after 3 hrs by Western blot method; assay type: cell-based
[25] = target: T3, Protein cereblon/Bromodomain-containing protein 4/Cullin-4A (Homo sapiens); experiment: Induction of cereblon/cullin 4A-mediated BRD4 degradation in human MOLM13 cells after 3 hrs by Western blot method; assay type: cell-based

T5 sequence (Q15059 whole entry, the tested form may be a part): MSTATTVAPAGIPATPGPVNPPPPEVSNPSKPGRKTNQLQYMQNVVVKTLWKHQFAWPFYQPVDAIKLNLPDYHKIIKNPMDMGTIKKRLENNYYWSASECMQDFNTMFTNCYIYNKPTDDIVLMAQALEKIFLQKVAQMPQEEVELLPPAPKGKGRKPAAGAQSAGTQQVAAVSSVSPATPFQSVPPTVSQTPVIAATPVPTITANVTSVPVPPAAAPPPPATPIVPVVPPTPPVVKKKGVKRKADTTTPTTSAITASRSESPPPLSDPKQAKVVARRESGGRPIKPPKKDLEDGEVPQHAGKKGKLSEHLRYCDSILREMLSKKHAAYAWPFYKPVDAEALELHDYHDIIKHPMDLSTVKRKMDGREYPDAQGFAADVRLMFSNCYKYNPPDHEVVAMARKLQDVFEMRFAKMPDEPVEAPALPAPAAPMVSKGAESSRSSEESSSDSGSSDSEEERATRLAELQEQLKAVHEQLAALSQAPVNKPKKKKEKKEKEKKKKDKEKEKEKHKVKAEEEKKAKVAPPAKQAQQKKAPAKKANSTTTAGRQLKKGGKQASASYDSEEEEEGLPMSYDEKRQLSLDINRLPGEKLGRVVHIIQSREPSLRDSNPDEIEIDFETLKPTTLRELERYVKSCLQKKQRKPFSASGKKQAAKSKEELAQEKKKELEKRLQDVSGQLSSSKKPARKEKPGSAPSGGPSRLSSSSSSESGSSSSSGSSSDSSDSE
T1 sequence (P25440 whole entry, looked up): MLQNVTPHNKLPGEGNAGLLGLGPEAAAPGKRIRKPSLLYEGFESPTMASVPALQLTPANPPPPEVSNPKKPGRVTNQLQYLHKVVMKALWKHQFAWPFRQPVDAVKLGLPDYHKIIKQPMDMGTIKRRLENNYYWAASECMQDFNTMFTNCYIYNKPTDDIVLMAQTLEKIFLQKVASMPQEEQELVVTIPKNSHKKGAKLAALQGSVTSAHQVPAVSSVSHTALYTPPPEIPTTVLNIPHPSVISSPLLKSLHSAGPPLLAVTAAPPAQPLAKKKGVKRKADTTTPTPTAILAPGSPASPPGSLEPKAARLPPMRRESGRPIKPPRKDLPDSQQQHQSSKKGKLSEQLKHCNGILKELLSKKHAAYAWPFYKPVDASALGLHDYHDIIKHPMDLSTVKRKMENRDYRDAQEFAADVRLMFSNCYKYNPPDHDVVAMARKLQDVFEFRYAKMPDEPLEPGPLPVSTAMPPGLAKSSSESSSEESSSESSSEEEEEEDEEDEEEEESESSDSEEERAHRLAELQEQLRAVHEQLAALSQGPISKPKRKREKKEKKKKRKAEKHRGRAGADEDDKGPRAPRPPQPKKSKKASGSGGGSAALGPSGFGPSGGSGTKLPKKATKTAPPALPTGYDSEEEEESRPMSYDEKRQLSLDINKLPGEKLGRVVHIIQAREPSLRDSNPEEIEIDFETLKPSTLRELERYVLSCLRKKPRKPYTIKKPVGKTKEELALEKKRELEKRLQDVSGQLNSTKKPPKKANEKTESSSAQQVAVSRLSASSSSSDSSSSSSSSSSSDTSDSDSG
T1 sequence (Q13619 whole entry, looked up): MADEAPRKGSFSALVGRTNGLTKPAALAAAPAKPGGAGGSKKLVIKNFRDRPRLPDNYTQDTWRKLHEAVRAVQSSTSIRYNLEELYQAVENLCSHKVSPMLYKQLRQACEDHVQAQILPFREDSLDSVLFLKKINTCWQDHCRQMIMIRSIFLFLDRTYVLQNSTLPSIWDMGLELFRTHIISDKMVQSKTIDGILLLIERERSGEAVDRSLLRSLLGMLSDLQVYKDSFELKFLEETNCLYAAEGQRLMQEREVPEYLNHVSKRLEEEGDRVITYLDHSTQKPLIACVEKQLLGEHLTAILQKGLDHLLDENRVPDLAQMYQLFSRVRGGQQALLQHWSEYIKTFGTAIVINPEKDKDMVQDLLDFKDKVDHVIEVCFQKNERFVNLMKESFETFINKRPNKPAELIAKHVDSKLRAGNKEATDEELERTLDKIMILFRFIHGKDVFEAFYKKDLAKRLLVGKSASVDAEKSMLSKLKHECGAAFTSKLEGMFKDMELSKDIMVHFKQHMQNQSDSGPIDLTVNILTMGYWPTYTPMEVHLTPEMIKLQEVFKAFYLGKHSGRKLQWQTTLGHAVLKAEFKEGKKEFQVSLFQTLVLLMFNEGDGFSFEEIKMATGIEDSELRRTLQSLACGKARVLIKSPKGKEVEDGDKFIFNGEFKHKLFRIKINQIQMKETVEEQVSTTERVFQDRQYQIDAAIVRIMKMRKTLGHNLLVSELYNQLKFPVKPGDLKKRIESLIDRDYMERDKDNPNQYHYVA
T1 sequence (Q96SW2 whole entry, looked up): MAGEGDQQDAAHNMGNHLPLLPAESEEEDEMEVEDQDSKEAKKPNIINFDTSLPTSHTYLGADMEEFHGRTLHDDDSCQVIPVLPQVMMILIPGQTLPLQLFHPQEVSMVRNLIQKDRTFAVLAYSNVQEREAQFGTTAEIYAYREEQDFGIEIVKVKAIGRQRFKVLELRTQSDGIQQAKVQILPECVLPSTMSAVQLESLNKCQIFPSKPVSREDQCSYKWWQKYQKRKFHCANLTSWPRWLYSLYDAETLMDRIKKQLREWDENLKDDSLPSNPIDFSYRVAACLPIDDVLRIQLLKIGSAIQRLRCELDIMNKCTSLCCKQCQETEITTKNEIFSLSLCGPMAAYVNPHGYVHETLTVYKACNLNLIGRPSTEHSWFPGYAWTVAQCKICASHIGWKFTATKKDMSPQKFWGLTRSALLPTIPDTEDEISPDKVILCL
T4 sequence (P25440 whole entry, the tested form may be a part): as the sequence (P25440 whole entry, looked up) above
T2 sequence (Q13619 whole entry, looked up): as the sequence (Q13619 whole entry, looked up) above
T2 sequence (Q15059 whole entry, looked up): as the sequence (Q15059 whole entry, the tested form may be a part) above
T2 sequence (Q96SW2 whole entry, looked up): as the sequence (Q96SW2 whole entry, looked up) above

## CCn1nc(C2CC2)cc1Nc1nc(C(=O)NCCCCCCCOc2cccc3c2C(=O)N(C2CCC(=O)NC2=O)C3=O)nc2[nH]c3cc(-c4c(C)noc4C)c(OC)cc3c12 (stereo not given)
[1]
  IC50: 0.48 nM
[2]
  IC50: 3.9 nM

## CCn1nc(C2CC2)cc1Nc1nc(C(=O)NCCOCCCc2cccc3c2C(=O)N(C2CCC(=O)NC2=O)C3=O)nc2[nH]c3cc(-c4c(C)noc4C)c(OC)cc3c12 (stereo not given)
[1]
  IC50: 0.42 nM
[2]
  IC50: 5.9 nM

## Cc1sc2c(c1C)C(c1ccc(Cl)cc1)=N[C@@H](CC(=O)Nc1ccc(OCCOCCOCCOCCNc3cccc4c3C(=O)N(C3CCC(=O)NC3=O)C4=O)cc1)c1nnc(C)n1-2 (stereo not given in full)
[3]
  Activity: Active
[4]
  Activity: Active

## Cc1sc2c(c1C)C(c1ccc(Cl)cc1)=N[C@@H](CC(=O)NCCCCNC(=O)COc1cccc3c1C(=O)N(C1CCC(=O)NC1=O)C3=O)c1nnc(C)n1-2 (stereo not given in full)
[2]
  IC50: 657 nM
[5]
  Activity: Active
[6]
  Activity: Active
[7]
  Activity: Active

## CCn1nc(C2CC2)cc1Nc1nc(C(=O)NCCNc2cccc3c2C(=O)N(C2CCC(=O)NC2=O)C3=O)nc2[nH]c3cc(-c4c(C)noc4C)c(OC)cc3c12 (stereo not given)
[1]
  IC50: 4.8 nM
[2]
  IC50: 68.7 nM

## CCn1nc(C2CC2)cc1Nc1nc(C(=O)NCCCCc2cccc3c2CN(C2CCC(=O)NC2=O)C3=O)nc2[nH]c3cc(-c4c(C)noc4C)c(OC)cc3c12 (stereo not given)
[1]
  IC50: 0.98 nM
[2]
  IC50: 13.7 nM
[8]
  Activity: Dose-dependent effect
[9]
  Activity: Dose-dependent effect
[10]
  Activity: Dose-dependent effect

## CCn1nc(C2CC2)cc1Nc1nc(C(=O)NCCCCNC(=O)COc2cccc3c2C(=O)N(C2CCC(=O)NC2=O)C3=O)nc2[nH]c3cc(-c4c(C)noc4C)c(OC)cc3c12 (stereo not given)
[1]
  IC50: 4.3 nM
[2]
  IC50: 45.5 nM
[11]
  Activity: Active
[12]
  Activity: Active
[13]
  Activity: Active

## CCn1nc(C2CC2)cc1Nc1nc(C(=O)NCCCc2cccc3c2CN(C2CCC(=O)NC2=O)C3=O)nc2[nH]c3cc(-c4c(C)noc4C)c(OC)cc3c12 (stereo not given)
[1]
  IC50: 9.6 nM
[2]
  IC50: 72.3 nM
[8]
  Activity: Dose-dependent effect
[9]
  Activity: Dose-dependent effect
[10]
  Activity: Dose-dependent effect

## CCn1nc(C2CC2)cc1Nc1nc(C(=O)NCCCCCCc2cccc3c2CN(C2CCC(=O)NC2=O)C3=O)nc2[nH]c3cc(-c4c(C)noc4C)c(OC)cc3c12 (stereo not given)
[1]
  IC50: 0.037 nM
[2]
  IC50: 1 nM
[8]
  Activity: Dose-dependent effect
[9]
  Activity: Dose-dependent effect
[10]
  Activity: Dose-dependent effect

## COc1cc2c(cc1-c1c(C)noc1C)[nH]c1nc(C(=O)NCCCCCc3cccc4c3CN(C3CCC(=O)NC3=O)C4=O)ncc12 (stereo not given)
[1]
  IC50: > 1000 nM
[2]
  IC50: > 1000 nM

## CCn1nc(C2CC2)cc1Nc1nc(C(=O)NCCCCNC(=O)CNc2cccc3c2C(=O)N(C2CCC(=O)NC2=O)C3=O)nc2[nH]c3cc(-c4c(C)noc4C)c(OC)cc3c12 (stereo not given)
[1]
  IC50: 2.5 nM
[2]
  IC50: 19.9 nM

## CCn1nc(C2CC2)cc1Nc1nc(C(=O)NCCCCNc2cccc3c2C(=O)N(C2CCC(=O)NC2=O)C3=O)nc2[nH]c3cc(-c4c(C)noc4C)c(OC)cc3c12 (stereo not given)
[1]
  IC50: 0.45 nM
[2]
  IC50: 5 nM

## CNC(=O)c1ncc2c(n1)[nH]c1cc(-c3c(C)noc3C)c(OC)cc12
[14]
  IC50: 218 nM
  Ki: 101 nM
[15]
  IC50: 224 nM
  Ki: 57.3 nM
[16]
  IC50: 294 nM
  Ki: 82.1 nM
[17]
  IC50: 189 nM
  Ki: 42.4 nM
[18]
  IC50: 484 nM
  Ki: 152 nM
[19]
  IC50: 630 nM
  Ki: 205 nM

## CCn1nc(C2CC2)cc1Nc1nc(C(=O)NCCCCCc2cccc3c2CN(C2CCC(=O)N(C)C2=O)C3=O)nc2[nH]c3cc(-c4c(C)noc4C)c(OC)cc3c12 (stereo not given)
[1]
  IC50: 35.1 nM
[2]
  IC50: 83.4 nM
[20]
  Activity: inactive
[21]
  Activity: inactive
[22]
  Activity: inactive

## CCn1nc(C2CC2)cc1Nc1nc(C(=O)NCCCNc2cccc3c2C(=O)N(C2CCC(=O)NC2=O)C3=O)nc2[nH]c3cc(-c4c(C)noc4C)c(OC)cc3c12 (stereo not given)
[1]
  IC50: 2.4 nM
[2]
  IC50: 9.5 nM

## CCn1nc(C2CC2)cc1Nc1nc(C(=O)NCCCCCNc2cccc3c2C(=O)N(C2CCC(=O)NC2=O)C3=O)nc2[nH]c3cc(-c4c(C)noc4C)c(OC)cc3c12 (stereo not given)
[1]
  IC50: 0.14 nM
[2]
  IC50: 2.1 nM
[23]
  Activity: Active
[24]
  Activity: Active
[25]
  Activity: Active

## CCn1nc(C2CC2)cc1Nc1nc(C(=O)NCCCCCc2cccc3c2C(=O)N(C2CCC(=O)NC2=O)C3=O)nc2[nH]c3cc(-c4c(C)noc4C)c(OC)cc3c12 (stereo not given)
[1]
  IC50: 0.14 nM
[2]
  IC50: 2.1 nM

## CCn1nc(C2CC2)cc1Nc1nc(C(=O)NCCCCCCc2cccc3c2C(=O)N(C2CCC(=O)NC2=O)C3=O)nc2[nH]c3cc(-c4c(C)noc4C)c(OC)cc3c12 (stereo not given)
[1]
  IC50: 0.17 nM
[2]
  IC50: 2.5 nM

## CCn1nc(C2CC2)cc1Nc1nc(C(=O)NCCOCCCc2cccc3c2CN(C2CCC(=O)NC2=O)C3=O)nc2[nH]c3cc(-c4c(C)noc4C)c(OC)cc3c12 (stereo not given)
[1]
  IC50: 0.9 nM
[2]
  IC50: 5.4 nM

## CCn1nc(C2CC2)cc1Nc1nc(C(=O)NCCCCCCCNc2cccc3c2C(=O)N(C2CCC(=O)NC2=O)C3=O)nc2[nH]c3cc(-c4c(C)noc4C)c(OC)cc3c12 (stereo not given)
[1]
  IC50: 0.2 nM
[2]
  IC50: 1.2 nM
[23]
  Activity: Active
[24]
  Activity: Active
[25]
  Activity: Active

## CCn1nc(C2CC2)cc1Nc1nc(C(=O)NCCCCCCNc2cccc3c2C(=O)N(C2CCC(=O)NC2=O)C3=O)nc2[nH]c3cc(-c4c(C)noc4C)c(OC)cc3c12 (stereo not given)
[1]
  IC50: 0.63 nM
[2]
  IC50: 3.7 nM
